Compound activity (PubChem)
The list is not random: actives were taken first. Their share in the collection is about 4.1%.
KCNQ1 block – inhibitors of human KCNQ1 channel, primary screen, cell-based, thallium flux, high-throughput; Potassium voltage-gated channel subfamily KQT member 1 (Homo sapiens), P51787; CHO-K1 KCNQ1, FluxOR thallium flux fluorescence; active compounds read high; B-score at 10 µM; hit rate 1.3% among 310,000; AID 2642, 2010;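 active = compounds whose thallium flux B-score, printed positive for inhibition, exceeds three library SD while starting fluorescence stays within three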;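 also: channel opened by potassium depolarization with thallium stimulus after 20 min compound exposure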
hERG rescue – hERG rescue from dofetilide block, primary screen, cell-based, CHO-hERG, FluxOR thallium flux, dofetilide IC70; Voltage-gated inwardly rectifying potassium channel KCNH2 (Homo sapiens), Q12809; dofetilide IC70 present; activation (rescue from dofetilide block), less the hit threshold, % at 10 µM; hit rate 0.51% among 310,000; AID 1511, 2009;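 active = activation above the mean of controls blocked by dofetilide plus 5 SD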;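 also: thallium influx through hERG after potassium depolarization seen as dye fluorescence rise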
KCC2 mod – KCC2 cotransporter modulators, thallium flux, primary screen, cell-based, HEK293 KCC2, FluoZin-2 fluorescence, MLSMR; Solute carrier family 12 member 5 (Homo sapiens), Q9H2X9; KCC2 cells, thallium flux FluoZin-2 fluorescence; B-score of Tl+ flux slope (higher = more flux/activation; lower = inhibition) at 10 µM; hit rate 2.2% among 190,000;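 active = thallium flux slope and its plate-corrected score both differing from the plate sample mean at a set confidence after two filtering rounds, in either direction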;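 also: slope of fluorescence scaled to starting intensity during 10 to 20 s after thallium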
Target sequence (Q9H2X9 whole entry, looked up): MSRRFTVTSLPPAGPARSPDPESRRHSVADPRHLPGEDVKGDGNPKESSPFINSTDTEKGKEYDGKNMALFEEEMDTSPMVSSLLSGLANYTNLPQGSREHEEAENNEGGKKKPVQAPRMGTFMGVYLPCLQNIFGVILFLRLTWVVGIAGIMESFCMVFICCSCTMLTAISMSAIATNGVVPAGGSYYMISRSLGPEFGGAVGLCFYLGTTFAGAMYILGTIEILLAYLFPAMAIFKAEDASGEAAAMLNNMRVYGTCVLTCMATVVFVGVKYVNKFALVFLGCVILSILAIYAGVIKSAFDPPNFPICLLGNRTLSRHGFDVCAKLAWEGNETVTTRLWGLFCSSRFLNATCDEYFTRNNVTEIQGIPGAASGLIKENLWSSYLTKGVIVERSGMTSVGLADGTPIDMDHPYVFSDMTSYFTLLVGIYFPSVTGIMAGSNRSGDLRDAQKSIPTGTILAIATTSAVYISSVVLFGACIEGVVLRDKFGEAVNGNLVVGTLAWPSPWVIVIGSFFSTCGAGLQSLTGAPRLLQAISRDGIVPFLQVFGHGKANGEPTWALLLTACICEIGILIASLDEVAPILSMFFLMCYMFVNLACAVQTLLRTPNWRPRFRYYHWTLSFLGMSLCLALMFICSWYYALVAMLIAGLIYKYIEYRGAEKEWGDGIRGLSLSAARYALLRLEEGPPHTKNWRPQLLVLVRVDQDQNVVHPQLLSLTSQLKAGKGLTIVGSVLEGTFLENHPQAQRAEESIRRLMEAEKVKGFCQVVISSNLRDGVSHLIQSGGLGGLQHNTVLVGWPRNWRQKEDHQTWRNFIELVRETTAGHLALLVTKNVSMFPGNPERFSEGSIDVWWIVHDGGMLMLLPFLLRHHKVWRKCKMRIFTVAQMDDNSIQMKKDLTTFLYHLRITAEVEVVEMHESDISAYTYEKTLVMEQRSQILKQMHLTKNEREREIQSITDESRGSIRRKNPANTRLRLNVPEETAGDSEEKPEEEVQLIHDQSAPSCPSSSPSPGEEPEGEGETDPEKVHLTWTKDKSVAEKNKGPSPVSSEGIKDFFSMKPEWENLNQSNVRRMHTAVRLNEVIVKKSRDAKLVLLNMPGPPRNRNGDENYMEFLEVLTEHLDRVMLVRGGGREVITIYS
KCNQ1 act – potentiators or activators of KCNQ1 channel, primary screen, cell-based, thallium flux, high-throughput; B-score at 10 µM; AID 2648, 2010; CHO-K1 KCNQ1, thallium flux FluxOR fluorescence; active compounds read high; Potassium voltage-gated channel subfamily KQT member 1 (Homo sapiens), P51787; hit rate 0.35% among 310,000;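 active = fluorescence ratio B-score, a plate-corrected score, at least three library SD, with initial intensity B-score within 5 SD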
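Schedule – 37 °C overnight plating, 90-min dark dye load, 20-min compound pretreatment · System – stable KCNQ1 CHO-K1 line · Probe or stimulus – thallium- and potassium-containing depolarizing buffer · Measured by – kinetic FluxOR fluorescence, 10 s baseline plus 110 s post-stimulus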
KCNK3 inh – human KCNK3 channel inhibitors, primary screen, CHO cells, FluxOR thallium flux, B-score; B-score at 10 µM; Potassium channel subfamily K member 3 (Homo sapiens), O14649; AID 602410, 2012; hit rate 0.84% among 340,000; FluxOR fluorescence; active compounds read low;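 active = B-score under library mean minus 4 SD, starting fluorescence ratio at most library mean plus 5 SD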;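 also: more negative B-score means stronger inhibition of thallium flux through KCNK3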
KCNK9 inh – KCNK9 potassium channel inhibitors, primary screen, HEK293 cells, thallium flux. Potassium channel subfamily K member 9 (Homo sapiens), Q9NPC2. FluxOR thallium flux fluorescence; active compounds read low. B-score at 10 µM. AID 488922, 2010. hit rate 1.2% among 310,000;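 active = ratio B-score over 3 SD below the library mean, with starting fluorescence within 5 SD of its mean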;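 also: negative B-score means less thallium flux so channel inhibition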
KCC2 sec1 – KCC2 modulators in sodium-free buffer, confirmation, cell-based, HEK293 KCC2, thallium flux, secondary assay | normalised thallium flux (F/F0 slope) at 10 µM | hit rate 15% among 3,700 | FluoZin2 fluorescence; active compounds read high | shares compounds with KCC2 mod;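 active = thallium flux slope above the same plate's solvent-only control mean plus 3 SD; inconclusive = the two replicate wells disagree; inactive = no significant difference from solvent-only control wells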
KCC2 bumet counter – thallium flux persisting under bumetanide in KCC2 cells, confirmation, counter-screen for KCC2 modulator project, cell-based, HEK293 KCC2, FluoZin2, secondary assay 3; HEK293-KCC2 + bumetanide/ouabain; active compounds read high; shares compounds with KCC2 mod; normalized thallium flux at 10 µM; AID 1714, 2009; hit rate 49% among 3,700;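 active = thallium entry rate above the same plate's blocked-transporter control wells by more than 3 SD; inconclusive = the two repeat wells disagree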;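 also: raw slope of fluorescence over initial fluorescence between 10 and 20 s after thallium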
KCC2 sec2 – KCC2 modulators without ouabain present, confirmation, cell-based, HEK293 KCC2, thallium flux, FluoZin2, secondary assay 2; shares compounds with KCC2 mod; thallium flux FluoZin2 fluorescence; actives lie on both sides; F/F0 rise rate, 10–20 s post-thallium; normalized thallium flux at 10 µM; hit rate 23% among 3,700;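 active = thallium flux slope more than 3 SD above or below the plate's solvent-only control mean, mostly below; inconclusive = the two repeat wells disagreed; inactive = no significant shift from solvent-only controls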;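 also: raw slope with 0.1% DMSO as baseline and bumetanide as block control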
HEK counter1 – thallium flux modulation in parental HEK cells, confirmation, counter-screen for KCC2 modulator project, cell-based, counterscreen 1; hit rate 46% among 3,700; thallium flux rate (normalised fluorescence) at 10 µM; shares compounds with KCC2 mod; HEK293 parental cells, thallium flux FluoZin2, ouabain; baseline-ratio fluorescence slope, 10–20 s after thallium;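 active = thallium flux rate significantly above the same plate's solvent-only control wells, beyond their mean plus 3 SD; inconclusive = the two replicate wells gave conflicting results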
KCC2 retest ouab – KCC2 inhibitors and activators, ouabain retest, confirmation, HEK-KCC2 cells. AID 1717, 2009. raw Tl+ flux slope (below DMSO = inhibition, above = activation) at 10 µM. hit rate 48% among 3,700. shares compounds with KCC2 mod. HEK293-KCC2, thallium flux FluoZin2 fluorescence; bidirectional: low = inhibitor, high = activator;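 active = thallium flux slope beyond 3 SD from same-plate DMSO control mean in most replicates, usually higher, sometimes lower; inconclusive = repeat tests gave conflicting results; inactive = no significant difference from controls in most replicates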;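 also: slope of initial-normalized fluorescence between seconds 10 and 20 after thallium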
HEK293 Tl flux2 – native HEK Tl+ uptake effects, second counter-screen – HEK cells, counterscreen 2, counter-screen for KCC2 modulator project, confirmation | shares compounds with KCC2 mod | HEK293 parental, thallium flux FluoZin-2 fluorescence slope | thallium flux slope at 10 µM | hit rate 33% among 3,700 | AID 1718, 2009;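 active = thallium flux slope above the same plate's solvent-control mean plus 3 SD in both duplicate wells; inconclusive = duplicate wells that disagreed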;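 also: run without ouabain in cells lacking the KCC2 cotransporter; slope of fluorescence scaled to its starting value between 10 and 20 s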
Starred values were filed as active, the others as inactive.

For CCCCC(=O)NC(=S)NNC(=O)c1ccc(OC)cc1 the results were KCNQ1 block inactive, hERG rescue -4.4, KCC2 mod 26.7*, KCNQ1 act inactive, KCNK3 inh inactive, KCNK9 inh inactive, KCC2 sec1 0.0208*, KCC2 bumet counter 0.0526*, KCC2 sec2 0.0354, HEK counter1 inconclusive, KCC2 retest ouab 0.0389* and HEK293 Tl flux2 inconclusive.
Screening Cc1cccc(NC(=S)NCc2ccc(F)cc2)c1C returned KCNQ1 block inactive, hERG rescue -7.5, KCNQ1 act inactive, KCNK3 inh inactive and KCNK9 inh inactive.
For COCCN1C(=O)N[C@@H](CCc2ccccc2)C(C(C)=O)=C1C the results were KCNQ1 block inactive, hERG rescue -5.1, KCC2 mod 6.01*, KCNQ1 act inactive, KCNK9 inh inactive, KCC2 sec1 0.00665, KCC2 bumet counter 0.00466, KCC2 sec2 0.0255*, HEK counter1 0.00744, KCC2 retest ouab 0.0181 and HEK293 Tl flux2 0.0105.
`O=C(NC(=S)NCCC1=CCCCC1)c1cccnc1` gave KCNQ1 block inactive, hERG rescue -9.5, KCC2 mod 13.5*, KCNQ1 act inactive, KCNK3 inh inactive, KCNK9 inh inactive, KCC2 sec1 0.00975, KCC2 bumet counter 0.0359*, KCC2 sec2 0.031, HEK counter1 0.0126*, KCC2 retest ouab inconclusive and HEK293 Tl flux2 0.0111*.
CN1C(N)=NC(=O)/C1=C\c1ccc(Br)cc1 was read as KCNQ1 block inactive, hERG rescue -5.0, KCNQ1 act inactive, KCNK3 inh inactive and KCNK9 inh inactive.
